M1 antag = antagonists of rat M1 muscarinic receptor | CHO-M1 cells, Fluo-4 calcium, ACh EC80 antagonist mode; active compounds read low | B-score at 10 µM | 64,000 compounds, 3.4% hits | AID 628;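 active = calcium fluorescence response, raw or row-and-column corrected B-score, differing from the plate sample mean either way at a set confidence level, mostly lower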
D1 allo mod = allosteric modulators of human D1 dopamine receptor; P21728; HEK293 D1, CRE-luciferase, dopamine EC30 potentiation; actives deviate in either direction; B-score at 10 µM; 58,000 compounds, 5.9% hits; AID 641;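 active = luminescence count or its row- and column-corrected plate score outside the 99.7% band of the plate's sample wells, on either side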
SF-1 act = activators of human nuclear receptor SF-1; Q13285; CHO-K1 Gal4-SF-1 LBD luciferase reporter; % increase over DMSO SF-1-specific signal; activation, % at 10 µM; 65,000 compounds, 1.9% hits;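 active = activation above the mean activation of all tested compounds plus 3 SD, cut at about 50% in these data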
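Test system: CHO-K1 cells with Gal4–hSF-1 LBD chimera plus Gal4-driven luciferase; Input: 4,000 cells/well; Compound: 10 µM only; Times: 20 h compound treatment, 37 °C; Measured by: steady-glow luciferase luminescence, read after 15 min reagent incubation; Measure: percent activation versus DMSO; Control set: DMSO and mock-transfected background; Replicates: one test per compound.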
RORA act = RORA (human) activation | P35398 | CHO-K1 Gal4-RORA LBD luciferase reporter, luminescence; percent increase over mock-subtracted basal signal | activation, % at 10 µM | 65,000 compounds, 1.5% hits;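 active = activation above the mean of all tested compounds plus 3 SD, cut at about 49% in these data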;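 note: 0% = DMSO-treated RORA cells and 100% = added signal equal to DMSO minus mock-transfected cells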
M1 agonist = M1 muscarinic receptor agonism; CHO-M1 cells, Fluo-4 calcium fluorescence, agonist mode; active compounds read high; 64,000 compounds, 3% hits; AID 626; B-score at 10 µM;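 active = fluorescence rise, raw or as B-score row- and column-corrected plate score, outside the 99.7% band of its plate's samples, either direction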
HePTP inhibitor = human HePTP phosphatase inhibition. recombinant HePTP phosphatase activity, OD absorbance. 110,000 compounds, 0.64% hits. AID 521. inhibition, % at 20 µM. P35236; in the data active = inhibition above about 50%;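 note: plate controls were vehicle for no effect and reference inhibitor for full effect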
Target sequence (P35236 whole entry, looked up): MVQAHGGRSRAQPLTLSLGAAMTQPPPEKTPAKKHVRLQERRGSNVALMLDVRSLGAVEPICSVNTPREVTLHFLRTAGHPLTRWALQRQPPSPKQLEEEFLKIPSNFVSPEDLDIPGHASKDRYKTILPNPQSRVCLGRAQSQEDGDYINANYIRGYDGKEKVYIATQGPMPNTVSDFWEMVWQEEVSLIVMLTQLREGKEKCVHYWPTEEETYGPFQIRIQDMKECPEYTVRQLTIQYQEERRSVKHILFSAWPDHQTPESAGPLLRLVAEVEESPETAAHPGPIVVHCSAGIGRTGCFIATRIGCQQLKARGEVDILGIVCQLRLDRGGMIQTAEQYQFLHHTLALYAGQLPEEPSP
* marks the source's active call; other numbers are inactive results; . = no result given. Rows were chosen to be rich in hits. Some 8.2% of all compounds tested hit in one or more screens of this group.

SMILES | M1 antag | D1 allo mod | SF-1 act | RORA act | M1 agonist | HePTP inhibitor
CCn1c(SCC(=O)N2CCCc3ccccc32)nc2c1c(=O)n(C)c(=O)n2C | 2.12 | -0.555 | -7.8 | 11.7 | 3.72 | 5.0
Cc1cccc(-n2ncc3c(NCc4ccccn4)ncnc32)c1 | 0.107 | 0.238 | 23.9 | 28.6 | -0.166 | -1.3
Cc1ccccc1S(=O)(=O)Cc1ccc(C(=O)N2CC(C)CC(C)C2)o1 (stereo not given) | 0.00806 | -0.0182 | 3.5 | 22.2 | -0.89 | 3.7
O=C(NCCN1CCC(Cc2ccccc2)CC1)C1CCCN(S(=O)(=O)c2cnc[nH]2)C1 (stereo not given) | -2.05 | 0.197 | -6.6 | 1.8 | -0.104 | -1.6
COc1ccccc1N=c1oc2c(OC)cccc2cc1C(=O)NCc1ccco1 | 0.0724 | -0.409 | 16.5 | 3.6 | 0.207 | 2.9
O=C(CSC1=NCCS1)N1CCOCC1 | 2.1* | . | -6.4 | -19.6 | -1.48 | 11.6
CC(=O)Oc1ccc2oc(=O)c3c(c2c1)CCCN3C(=O)CN1CCN(c2ncccn2)CC1 | 0.117 | 0.798 | 8.0 | -9.0 | 0.393 | 15.6
O=C(CS(=O)(=O)c1ccccc1)c1ccc2c(c1)OCCO2 | -1.7 | 0.185 | 51.5* | 34.9 | -1.28 | 6.2
COc1cccc(NC(=O)c2oc3ccccc3c2NC(=O)c2ccc3c(c2)OCO3)c1 | 0.174 | 0.84 | -2.8 | 23.0 | -0.312 | 2.9
CCOC(=O)c1cnc2c(-c3ccccc3)cnn2c1N | 0.328 | -2.28 | 52.4* | -4.6 | 0.416 | 0.0
c1ccc(NC2=Nc3ccccc3CCC2)cc1 | . | . | . | . | . | -6.8
CCOC(=O)/C=C(\C)Nc1cc(C)nn1-c1ccccc1 | . | -4.79* | -11.3 | 2.5 | . | -8.2
N=C1C(c2nc3ccccc3[nH]2)=C(O)CN1c1ccccc1 | 0.653 | -1.81 | 49.8* | 43.5 | 0.67 | 10.0
CCOC(=O)N1CCC(N2Cc3cccc(C(=O)NCc4ccc(OC)cc4)c3C2=O)CC1 | . | 2.89 | -3.0 | -7.6 | . | 8.6
Cc1cccc(/N=C/c2c(O)n(-c3cc(Cl)ccc3N3CCOCC3)c(=O)c3ccccc23)n1 | 0.537 | 1.44 | 15.5 | 18.2 | 0.00734 | 4.1
CCOc1ccc(-c2cnc(=S)[nH]c2N)cc1 | . | . | . | . | . | -6.6
O=C(NCCNc1ccc(Cl)cc1[N+](=O)[O-])c1cc2ccccc2o1 | . | . | . | . | . | 6.1
COc1ccc(Nc2nc(N3CCCCC3)nc(N3CCCCC3)n2)c(OC)c1 | -0.0997 | 2.4 | 0.9 | -14.8 | -0.731 | 11.8
COc1ccc(C(=O)Nc2cc(C(F)(F)F)cc(C(F)(F)F)c2)cc1 | . | . | . | . | . | 104.0*
O=C(c1ccc([N+](=O)[O-])cc1)N1CCN(CC2CC3C=CC2C3)CC1 (stereo not given) | . | . | . | . | . | -3.6
CCN(CC)C(=O)N1c2ccccc2C=Cc2ccccc21 | . | . | . | . | . | -11.5
Cc1noc(C)c1C(=O)OCC(=O)c1cc(C)n(Cc2ccccc2Cl)c1C | 2.09 | 0.346 | 29.4 | 49.3* | 0.00514 | 8.0
O=C(CN1C(=O)CCC1=O)Nc1nc(-c2nc3ccccc3s2)cs1 | 0.965 | -1.16 | 105.7* | 86.8* | 1.12 | 4.7
COc1cc(CN2CCN(CC3CC4C=CC3C4)CC2)cc(OC)c1O (stereo not given) | . | . | . | . | . | 3.5
O=C(Nc1ccccc1)c1ccc2nc(-c3ccco3)c(-c3ccco3)nc2c1 | -0.108 | -0.0191 | 3.8 | -20.9 | 0.912 | 16.7
SMILES | M1 antag | D1 allo mod | SF-1 act | RORA act | M1 agonist | HePTP inhibitor
Clc1ccccc1Cn1nnc(-c2cccs2)n1 | 0.0022 | 2.06 | 50.8* | 43.2 | -0.442 | 10.0
CC1(C)OC(=O)C(=CNC(CCC(N)=O)C(=O)O)C(=O)O1 (stereo not given) | 1.26* | 0.0434 | -7.3 | -10.0 | -0.131 | -7.6
CCN(CC)c1ccc2cc(-c3nc4ccccc4[nH]3)c(=O)oc2c1 | -21.5* | -3.57* | -44.9 | -31.9 | 419* | 2.4
O=C1c2ccccc2C(=O)N1CCCC(=O)N1CCc2ccccc21 | -0.429 | -0.398 | . | . | 0.144 | 8.3
O=C(CSCC(=O)Nc1nccs1)Nc1ccccc1 | -0.036 | 0.399 | -19.8 | 12.8 | -1.05 | -2.3
Cc1nnc(Nc2ccccc2O)c2ccccc12 | . | . | . | . | . | -2.2
O=C(CSc1nccn1Cc1ccccc1)Nc1nccs1 | 1.1 | 1.59 | 13.6 | 57.1* | -0.096 | 4.5
CC(C)OC(=O)CC(=O)c1sc2nc3c(cc2c1N)CN(C)CC3 | 0.0553 | -0.314 | 10.4 | -1.7 | 7.33* | -5.2
OCCOCCNc1ncnc2c1cnn2-c1ccc(Cl)cc1 | 0.0789 | . | 64.1* | 6.8 | 1.21 | 2.3
COc1cccc(-c2nnn(CC(=O)Nc3ccc(C)cc3C)n2)c1OC | . | 3.21 | 0.4 | -3.9 | . | -3.4
COc1cc(OC)c(OC)cc1CN1CCN(C2CCCC(C)C2)CC1 (stereo not given) | . | . | . | . | . | 10.4
COc1ccc(-c2nn3c(C4CCCCC4)nnc3s2)cc1OC | 0.0256 | . | -0.1 | -24.3 | 0.978 | -3.0
COCCn1c(C)cc(C(=O)CSc2nnc3ccccn23)c1C | 0.123 | -7.25* | -29.9 | -46.5 | -0.0217 | 1.2
Cn1c(CC(O)c2ccccc2)nc2ccccc21 (stereo not given) | . | . | . | . | . | 5.1
O=C1CC(N2CCN(c3nc4ccccc4s3)CC2)C(=O)N1c1ccc(F)cc1 (stereo not given) | -0.045 | . | -7.2 | -10.4 | -0.287 | 9.8
O=C(Oc1ccc(Cl)cc1)N1CCCCC1 | -0.599 | 0.0819 | 18.6 | 29.5 | 0.574 | 1.7
CC1CC(C)CN(C(=O)CSc2nnc(-c3ccc(Cl)cc3)o2)C1 (stereo not given) | -1.21 | -0.351 | 7.2 | 16.8 | -0.877 | -0.7
Cc1cc(C)n(-c2nnc(C)n2/N=C/c2ccco2)n1 | -0.461 | -0.00828 | 7.6 | -7.5 | 0.45 | 10.2
O=C1NC(=Nc2ccc(O)cc2)S/C1=C\c1ccc([N+](=O)[O-])cc1 | . | . | . | . | . | 93.1*
CSc1ccc(/C=C(\NC(=O)c2ccc(C)cc2)C(=O)Nc2cccc(C)c2)cc1 | . | . | . | . | . | 5.6
COc1ccc(C2(C(N)=O)CCCCC2)cc1OC | 0.473 | 8.46* | -13.6 | 2.6 | -0.0909 | 3.4
N#Cc1c(NC(=O)Cn2cnc3ccccc3c2=O)oc(-c2ccccc2)c1-c1ccccc1 | 1.52 | -4.71* | -4.1 | -6.0 | -0.86 | 3.7
Cc1cc(C(=O)COc2cccc(-n3cnnn3)c2)c(C)n1-c1ccccc1 | -0.586 | 0.203 | 18.3 | 17.3 | 1.16 | -2.6
Cc1ccc(NCCC(=O)c2cccc([N+](=O)[O-])c2)cc1Cl | . | . | . | . | . | 8.5
Cn1c(-c2ccc(Br)o2)nc2ccccc21 | 0.165 | -1.37 | 75.8* | 72.6* | 1.66 | 9.2
SMILES | M1 antag | D1 allo mod | SF-1 act | RORA act | M1 agonist | HePTP inhibitor
Cc1nn2c(-c3ccccc3)nnc2c2ccccc12 | 2.05* | 1.1 | 33.1 | 33.5 | 0.343 | 12.1
CC(=O)Nc1ccc(NS(=O)(=O)c2cccc3c2C(=O)c2ccccc2C3=O)cc1 | . | . | . | . | . | 102.4*
O=C(Nc1nc(-c2ccccn2)cs1)c1ccc(Cl)s1 | -1.16 | -2.1 | -94.8 | -64.9 | 0.545 | -4.7
Cn1c(COc2cccc3ccccc23)nc2ccccc21 | . | . | . | . | . | 10.8
Cc1ccc(C)n1C1CCS(=O)(=O)C1 (stereo not given) | -0.0163 | -4.56* | -11.8 | -1.7 | -0.191 | 7.0
CCN(CC)c1ccc2c(c1)CCCN2 | -1.39 | -3.39* | -5.3 | -25.3 | -1.6 | 2.9
O=C(COc1ncnc2ccccc12)c1ccc2c(c1)OCCO2 | 0.723 | 0.137 | 58.5* | -1.0 | -0.038 | -4.5
CC1(C)Nc2ccccc2N(CCC(=O)N2CCOCC2)C1=O | 0.285 | 0.552 | 3.0 | 7.1 | -0.791 | 3.0
Cc1ccc(C(=O)CSc2nnc(-c3ccco3)n2CC2CCCO2)cc1 (stereo not given) | 1.94* | . | -0.6 | 8.3 | 0.0709 | 1.4
Clc1ccccc1OCCn1ccnc1 | -0.394 | 0.0495 | -17.4 | -3.5 | 0.0682 | -3.7

Screening results deposited in PubChem by several laboratories.
